Active and inactive are the calls of the source. No cut-off for these calls is given here.
Legend:
HOP-92 = assay: Antiproliferative activity against human HOP-92 cells assessed as growth inhibition incubated for 72 hrs by MTT assay; type: functional
COLO 205 = assay: Antiproliferative activity against human COLO 205 cells assessed as growth inhibition incubated for 72 hrs by MTT assay; type: functional
MDA-MB-468 = assay: Antiproliferative activity against human MDA-MB-468 cells assessed as growth inhibition incubated for 72 hrs by MTT assay; type: functional
SF-295 = assay: Antiproliferative activity against human SF-295 cells assessed as growth inhibition incubated for 72 hrs by MTT assay; type: functional
SF-539 = assay: Antiproliferative activity against human SF-539 cells assessed as growth inhibition incubated for 72 hrs by MTT assay; type: functional
HOP-62 = assay: Antiproliferative activity against human HOP-62 cells assessed as growth inhibition incubated for 72 hrs by MTT assay; type: functional
NCI-H226 = assay: Antiproliferative activity against human NCI-H226 cells assessed as growth inhibition incubated for 72 hrs by MTT assay; type: functional
M14 = assay: Antiproliferative activity against human M14 cells assessed as growth inhibition incubated for 72 hrs by MTT assay; type: functional
[1] = Cytotoxicity against resting human PBL cells assessed as inhibition of cell growth measured after 72 hrs by MTT assay; type: toxicity, cell-based; settings: resting human peripheral blood lymphocytes (PBL)
ACHN = assay: Antiproliferative activity against human ACHN cells assessed as growth inhibition incubated for 72 hrs by MTT assay; type: functional
CCRF-CEM [2] = assay: Antiproliferative activity against human CCRF-CEM cells assessed as growth inhibition incubated for 72 hrs by MTT assay; type: functional
A549 [3] = assay: Induction of apoptosis in human A549 cells assessed as increase in apoptotic cells incubated for 48 hrs by annexin V-FITC and PI staining based flow cytometric analysis; type: functional, cell-based; settings: dose 1-5 µM
Method in brief: (§1)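 Cells exposed to several concentrations for 48 h, then stained with annexin V-FITC and PI and read by flow cytometry (FL1/FL3). Apoptotic cells = annexin V-positive plus annexin V/PI double-positive. Mean of three independent experiments.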

MCF7 = assay: Antiproliferative activity against human MCF7 cells assessed as growth inhibition incubated for 72 hrs by MTT assay; type: functional
HL-60(TB) = assay: Antiproliferative activity against human HL-60(TB) cells assessed as growth inhibition incubated for 72 hrs by […]; type: functional
Method in brief: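 NCI 60-cell-line panel screen. […] Compounds were dissolved in DMSO as 10 mM stocks, and DMSO in the assays stayed at or below 0.1%.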

SU-DHL10 = assay: Antiproliferative activity against human SU-DHL-10 cells assessed as reduction in cell proliferation at 1 uM measured after 72 hrs by MTT assay relative to control; type: functional; parameters: scale not given: the % may be the effect or the level left
Method in brief: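 Single-dose 1 μM screen in lymphoma cells (RPMI-1640, 20% FBS; 5,000–10,000 cells/well), 72 h at 37 °C, 5% CO2, DMSO ≤0.1%. MTT for 4 h, SDS lysis, absorbance at 570 nm. Proliferation expressed as percent of untreated control.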

NCI-H23 = assay: Antiproliferative activity against human NCI-H23 cells assessed as growth inhibition incubated for 72 hrs by MTT assay; type: functional
KM12 = assay: Antiproliferative activity against human KM12 cells assessed as growth inhibition incubated for 72 hrs by MTT assay; type: functional
RPMI-8226 = assay: Antiproliferative activity against human RPMI-8226 cells assessed as growth inhibition incubated for 72 hrs by MTT assay; type: functional
LOX IMVI = assay: Antiproliferative activity against human LOX IMVI cells assessed as growth inhibition incubated for 72 hrs by MTT assay; type: functional
CCRF-CEM [4] = assay: Induction of apoptosis in human CCRF-CEM cells assessed as increase in apoptotic cells incubated for 48 hrs by annexin V-FITC and PI staining based flow cytometric analysis; type: functional, cell-based; settings: dose 1-5 µM; method in brief: as §1
[5] = Antiproliferative activity against human HBL1 cells assessed as cell growth inhibition measured after 72 hrs by MTT assay; type: functional, cell-based; settings: HBL1, 72 h
Method in brief: (§2)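 Lymphoma cells in RPMI-1640 with 20% FBS, seeded at 5,000–10,000 cells/well depending on doubling time. Exposed for 72 h at 37 °C, 5% CO2 to a 1:2 serial dilution from 0 to 10 μM (DMSO ≤0.1%). MTT from a 5 mg/mL stock was added for 4 h, cells were lysed with 25% SDS, and A570 was read against medium-only blanks. IC50 from triplicate assays.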

UACC-62 = assay: Antiproliferative activity against human UACC-62 cells assessed as growth inhibition incubated for 72 hrs by assay; type: functional
NCI/ADR-RES = assay: Antiproliferative activity against human NCI-ADR-RES cells assessed as growth inhibition incubated for 72 hrs by MTT assay; type: functional
A549 [6] = assay: Induction of cell cycle arrest in human A549 cells assessed as accumulation of cells at G2/M phase at 1 uM incubated for 24 hrs by PI staining based flow cytometry analysis; type: functional
Method in brief: (§3)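 Seeding in 6-well plates, 2 mL medium: A549 5×10^4, CCRF-CEM 2.5×10^5, VL51 2.0×10^5. 24 h treatment, A549 detached with trypsin-EDTA. Cells fixed in 70% ice-cold ethanol, PI-labelled, analysed by flow cytometry. Mean of two independent experiments.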

SR = assay: Antiproliferative activity against human SR cells assessed as growth inhibition incubated for 72 hrs by MTT assay; type: functional
CCRF-CEM [7] = assay: Induction of cell cycle arrest in human CCRF-CEM cells assessed as reduction in accumulation of cells at S phase at 1 uM incubated for 24 hrs by PI staining based flow cytometry analysis; type: functional; method in brief: as §3
HCT-15 = assay: Antiproliferative activity against human HCT-15 cells assessed as growth inhibition incubated for 72 hrs by MTT assay; type: functional
HCC 2998 = assay: Antiproliferative activity against human HCC 2998 cells assessed as growth inhibition incubated for 72 hrs by MTT assay; type: functional
SK-OV-3 = assay: Antiproliferative activity against human SK-OV-3 cells assessed as growth inhibition incubated for 72 hrs by MTT assay; type: functional
[8] = Antiproliferative activity against human MINO cells assessed as cell growth inhibition measured after 72 hrs by MTT assay; type: functional, cell-based; method in brief: as §2
K562 = assay: Antiproliferative activity against human K562 cells assessed as growth inhibition incubated for 72 hrs by MTT assay; type: functional
[9] = Cytotoxicity against PHA-induced human PBL cells assessed as inhibition of cell growth measured after 72 hrs by MTT assay; type: toxicity, cell-based; settings: PHA-induced human peripheral blood lymphocytes (PBL)
A549 [10] = assay: Antiproliferative activity against human A549 cells assessed as growth inhibition incubated for 72 hrs by MTT assay; type: functional
CAKI-1 = assay: Antiproliferative activity against human CAKI-1 cells assessed as growth inhibition incubated for 72 hrs by MTT assay; type: functional
VL51 = assay: Induction of cell cycle arrest in human VL51 cells assessed as accumulation of cells at G2/M phase at 1 uM incubated for 24 hrs by PI staining based flow cytometry analysis; type: functional; method in brief: as §3
Hs-578T = assay: Antiproliferative activity against human Hs-578T cells assessed as growth inhibition incubated for 72 hrs by MTT assay; type: functional
A498 = assay: Antiproliferative activity against human A498 cells assessed as growth inhibition incubated for 72 hrs by MTT assay; type: functional

SMILES	GI50 (HOP-92) [µM]	GI50 (COLO 205) [µM]	GI50 (MDA-MB-468) [µM]	GI50 (SF-295) [µM]	GI50 (SF-539) [µM]	GI50 (HOP-62) [µM]	GI50 (NCI-H226) [µM]	GI50 (M14) [µM]	IC50 at 72 h [1] [µM]	GI50 (ACHN) [µM]	GI50 (CCRF-CEM [2]) [µM]	Activity (A549 [3])	GI50 (MCF7) [µM]	GI50 (HL-60(TB)) [µM]	Activity (SU-DHL10) [%]	GI50 (NCI-H23) [µM]	GI50 (KM12) [µM]	GI50 (RPMI-8226) [µM]	GI50 (LOX IMVI) [µM]	Activity (CCRF-CEM [4])	further results
COc1ccc(Cn2cc3c(c2-c2cc(OC)c(OC)c(OC)c2)CCCc2cnoc2-3)cc1N	0.52	0.38	0.65	0.5	0.4	0.69	2.54	0.48	> 10	0.69	0.44	Dose-Dependent Effect	0.42	0.3	>50	1.34	0.56	0.61	0.7	Dose-Dependent Effect	IC50 [5]: 0.5 µM; GI50 (UACC-62): 0.43 µM; GI50 (NCI/ADR-RES): 0.6 µM; Activity (A549 [6]): Active; GI50 (SR): 0.36 µM; Activity (CCRF-CEM [7]): Active; GI50 (HCT-15): 0.53 µM; GI50 (HCC 2998): 1.66 µM; GI50 (SK-OV-3): 0.68 µM; IC50 [8]: 0.4 µM; GI50 (K562): 0.39 µM; IC50 at 72 h [9]: > 10 µM; GI50 (A549 [10]): 0.95 µM; GI50 (CAKI-1): 0.58 µM; Activity (VL51): Active; GI50 (Hs-578T): 0.4 µM; GI50 (A498): 0.36 µM
COc1ccc(Cn2cc3c(c2-c2cc(OC)c(OC)c(OC)c2)CCCc2cnoc2-3)cc1	1.27	1.45	0.56	0.51	0.7	2.22	1.99	0.39	> 10	0.9	0.41	Dose-Dependent Effect	0.44	0.35	>50	2.62	0.69	1.56	0.99	Dose-Dependent Effect	IC50 [5]: 1 µM; GI50 (UACC-62): 0.91 µM; GI50 (NCI/ADR-RES): 0.54 µM; Activity (A549 [6]): Active; GI50 (SR): 0.36 µM; Activity (CCRF-CEM [7]): Active; GI50 (HCT-15): 0.48 µM; GI50 (HCC 2998): 1.61 µM; GI50 (SK-OV-3): 4.18 µM; IC50 [8]: 0.9 µM; GI50 (K562): 0.42 µM; IC50 at 72 h [9]: > 10 µM; GI50 (A549 [10]): 2.34 µM; GI50 (CAKI-1): 0.49 µM; Activity (VL51): Active; GI50 (Hs-578T): 1.54 µM; GI50 (A498): 0.69 µM
